This passage reports MIC and inhibition results from ChEMBL document CHEMBL5107950, “Structure-based design of haloperidol analogues as inhibitors of acetyltransferase Eis from Mycobacterium tuberculosis to overcome kanamycin resistance” (RSC Med Chem, 2021).

In brackets after ≈: the same amount, converted by molar mass. Activity calls are given as the source filed them. The rule behind the calls is not given here.

Experiment [1] has as its system Mycobacterium tuberculosis. Nature of the experiment: Potentiation of kanamycin-induced antibacterial activity against Mycobacterium tuberculosis H37Rv mc2 6230 with Eis C-14T mutation assessed as kanamycin MIC incubated for 1 week by resazurin staining based microdilution method. The experiment is classed as functional. Conditions: time 1 weeks. In outline: (§1)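 Microdilution in 7H9 + 10% OADC, 0.5% glycerol, 0.05% tyloxapol, 0.2% casamino acids, 24 µg/mL pantothenate. […] Culture at 0.5 McFarland diluted 1:100 and added. Incubated one week at 37 °C, then 5 µL of 2.5 mg/mL resazurin added, read after two days. Duplicate.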
(In general: Alamar Blue is a resazurin reagent that responds to reducing activity.)

For experiment [2], the system named is Mycobacterium tuberculosis. The experiment can be described thus: Potentiation of kanamycin-induced antibacterial activity against Mycobacterium tuberculosis mc2 6230-K204 with Eis C-14T mutation assessed as kanamycin MIC incubated for 1 week by resazurin staining based microdilution method. The experiment is classed as functional. To be noted: time 1 weeks. Summed up:
as §1

Experiment [3] relates to Mycobacterium tuberculosis. The experiment can be described thus: Antibacterial activity against Mycobacterium tuberculosis mc2 6230 with Eis C-14T mutation assessed as inhibition of bacterial growth incubated upto 3 weeks hrs by resazurin dye based double-dilution method. The experiment is classed as functional. Summed up: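 Double-dilution broth MIC. Media: M. smegmatis, Mueller-Hinton; M. abscessus, 7H9 + 0.05% Tween80 + 0.4% glycerol; mc²6230, 7H9 + 0.05% tyloxapol, 0.5% glycerol, 10% OADC, 0.2% casamino acids, 24 µg/mL pantothenate; other mycobacteria, 7H9 + 0.05% Tween80, 0.4% glycerol, 10% ADC. Inoculum from agar set to 0.5 McFarland, then diluted 1:100.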

Experiment [4] has as its system Mycobacterium tuberculosis. The experiment can be described thus: Antibacterial activity against Mycobacterium tuberculosis H37Rv mc2 6230 with Eis C-14T mutation assessed as inhibition of bacterial growth at 100 uM incubated for 1 week by resazurin staining based microdilution method. The experiment is classed as functional, organism-based. Conditions: time 1.0 weeks.

The subject of experiment [5] is Mycobacterium tuberculosis. The experiment can be described thus: Antibacterial activity against Mycobacterium tuberculosis mc2 6230-K204 with Eis C-14T mutation inhibition of bacterial growth at 100 uM incubated for 1 week by resazurin staining based microdilution method. The experiment is classed as functional, organism-based. Conditions: time 1.0 weeks.

With `O=C(CCCN1CCCCC1)c1ccc(F)cc1` [PRIMAPERONE], the MIC entry in experiment [1] is “<=1.25 ug ml-1”; in experiment [2] it was above 10 µg/mL.

`O=C(CCCN1CCC(O)(c2ccccc2)CC1)c1ccc(F)cc1`: the MIC result in experiment [1] was “<=1.25 ug ml-1”; in experiment [3] it was above 64 µM; in experiment [2], above 10 µg/mL.

Regarding `N=C(N)NCCCC(=O)c1ccc(F)cc1`, the results for the MIC result in experiment [1], in experiment [3] and in experiment [2] were “<=1.25 ug ml-1”, above 64 µM and above 10 µg/mL, respectively.

Regarding `O=C(CCCN1CCC(c2ccc(Cl)cc2)CC1)c1ccc(F)cc1`, in experiment [3], the MIC was found to be 64 µM (≈ 23 µg/mL). Moreover, the inhibition entry in experiment [4] and in experiment [5] was “Active” throughout.

For the molecule `O=C(CCCN1CCC(O)CC1)c1ccc(F)cc1`, the MIC result is “<=1.25 ug ml-1” in experiment [1] and above 10 µg/mL in experiment [2].

`CC(C)c1ccc(C(=O)CCCN2CCC(O)(c3ccc(Cl)cc3)CC2)cc1`: the MIC in experiment [3] was found to be 7.8 µM (≈ 3.12 µg/mL).

Regarding `CCc1ccc(C(=O)CCCN2CCC(O)(c3ccc(Cl)cc3)CC2)cc1`, the minimal inhibitory concentration (MIC) in experiment [3] was 15.6 µM (≈ 6.02 µg/mL).

Consider `CC(C)(C)c1ccc(C(=O)CCCN2CCC(O)(c3ccc(Cl)cc3)CC2)cc1`, for which the minimum inhibitory concentration (MIC) in experiment [3] was determined as 2 µM (≈ 0.828 µg/mL).

Turning to `O=C(CCCN1CC=C(c2ccc(Cl)cc2)CC1)c1ccc(F)cc1`, the MIC in experiment [3] came out at 32 µM (≈ 11.5 µg/mL). In addition, the inhibition entry in experiment [4] and in experiment [5] was “Active” in each case.

Regarding `Cc1ccc(C(=O)CCCN2CCC(O)(c3ccc(Cl)cc3)CC2)cc1`, the MIC in experiment [3] is 31.3 µM (≈ 11.6 µg/mL).

With `CC(C)(C)c1ccc(C(=O)CCCN2CCC(O)(c3ccc(Br)cc3)CC2)cc1`, the MIC in experiment [3] is 4 µM (≈ 1.83 µg/mL).

For orientation: MIC means the lowest concentration found to suppress growth.
